The structures appear in SMILES notation. In brackets after ≈: the same amount, converted by molar mass.

This assay has as its system Staphylococcus aureus. The experiment in a line: Antibacterial activity against methicillin-resistant Staphylococcus aureus after 18 hrs by agar microdilution method. The assay is classed as functional. An outline of the steps:
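Agar microdilution; compounds in DMSO, serial 2-fold dilutions mixed 1:100 into melted Mueller-Hinton agar, final 128 to 0.03 µg/mL. Clinical MRSA isolate (Songklanakarin Hospital) inoculum spotted on agar wells, incubated 35 °C for 18 h. MIC taken as lowest concentration inhibiting visible growth. Vancomycin positive control; DMSO-agar growth control.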
For the molecule `CO[C@]12C=C3C(=O)c4c(O)c(CC=C(C)C)c5c(c4O[C@]34[C@H](C1)[C@](C)(CO)O[C@]4(CC=C(C)C)C2=O)C(C)(C)[C@@H](C)O5`, the MIC is greater than 221 µM. For the molecule `CO[C@]12C=C3C(=O)c4c(O)c(CC=C(C)C)c5c(c4O[C@]34[C@H](C1)C(C)(C)O[C@]4(C/C=C(/C)C(=O)O)C2=O)C(C)(C)[C@H](C)O5` [SCORTECHINONE B], the lowest concentration to inhibit growth (MIC) was 3.38 µM (≈ 2 µg/mL). The result for `CO[C@H]1[C@@H]2C(=O)c3c(O)c(CC=C(C)C)c4c(c3O[C@]23[C@@H]2C[C@@]1(OC)C(=O)[C@@]3(C/C=C(/C)C(=O)O)OC2(C)C)C(C)(C)[C@@H](C)O4` [SCORTECHINONE I] reads 12.8 µM (≈ 8 µg/mL); that for `C=C(C)C(O)Cc1c(O)c2c(c3c1O[C@H](C)C3(C)C)O[C@@]13C(=C[C@@]4(OC)C[C@@H]1C(C)(C)O[C@]3(C/C=C(/C)C(=O)O)C4=O)C2=O` (stereo partly specified) [SCORTECHINONE R], greater than 210 µM. Molecule `C=C(C)C(O)Cc1c(O)c2c(c3c1O[C@H](C)C3(C)C)O[C@@]13[C@@H]4C[C@@](OC)(C(=O)[C@@]1(C/C=C(/C)C(=O)O)OC4(C)C)[C@@H](OC)[C@@H]3C2=O` (stereo partly specified) [SCORTECHINONE S] displayed an MIC of 100 µM (≈ 64.1 µg/mL).

`CO[C@H]1[C@@H]2C(=O)c3c(O)c(CC=C(C)C)c4c(c3O[C@]23[C@@H]2C[C@@]1(OC)C(=O)[C@@]3(C/C=C(\C)C=O)OC2(C)C)C(C)(C)[C@@H](C)O4` [SCORTECHINONE T]: the MIC is greater than 105 µM.

The molecule `CC(C)=CCc1c2c(c3oc4c(C(C)(C)O)cc(O)cc4c(=O)c3c1O)C(C)(C)[C@@H](C)O2` [SCORTECHINONE U] had an MIC greater than 292 µM.

In the case of `COc1cc2c(=O)c3c(O)c(CC=C(C)C)c4c(c3oc2c2c1[C@@](C/C=C(\C)C(=O)O)(C(=O)O)OC2(C)C)C(C)(C)[C@@H](C)O4` [SCORTECHINONE V], the MIC came out at 106 µM (≈ 64.3 µg/mL). To `COc1cc2c(=O)c3c(O)c4c(c(CC=C(C)C)c3oc2c2c1[C@@](C/C=C(\C)C(=O)O)(C(=O)O)OC2(C)C)OC(C)C4(C)C` (stereo partly specified) [SCORTECHINONE W] belongs 52.8 µM (≈ 32 µg/mL); to `COC1Cc2c(oc3c(CC=C(C)C)c4c(c(O)c3c2=O)C(C)(C)C(C)O4)C2=C1[C@@](C/C=C(\C)C(=O)O)(C(=O)O)OC2(C)C` (stereo partly specified) [SCORTECHINONE X], greater than 210 µM. To `CN[C@H](CC(C)C)C(=O)N[C@H]1C(=O)N[C@@H](CC(N)=O)C(=O)N[C@H]2C(=O)N[C@H]3C(=O)N[C@H](C(=O)N[C@H](C(=O)O)c4cc(O)cc(O)c4-c4cc3ccc4O)[C@H](O)c3ccc(c(Cl)c3)Oc3cc2cc(c3O[C@@H]2O[C@H](CO)[C@@H](O)[C@H](O)[C@H]2O[C@H]2C[C@](C)(N)[C@H](O)[C@H](C)O2)Oc2ccc(cc2Cl)[C@H]1O` [VANCOMYCIN] belongs 1.38 µM (≈ 2 µg/mL).

One may read the MIC as the smallest concentration in the dilution series that meets the test's criterion for growth inhibition. Higher therefore signals weaker potency.

These data come from ChEMBL document CHEMBL1158803, “Xanthone and sesquiterpene derivatives from the fruits of Garcinia scortechinii” (2005).
